Results reported in ChEMBL document CHEMBL5705897, “Characterization of WZ4003 and HTH-01-015 as selective inhibitors of the LKB1-tumour-suppressor-activated NUAK kinases” (Biochem J, 2014).
The source made the active and inactive calls. The rule behind the calls is not given here.

How the values were obtained:
[1] = test system: U2OS; experiment: Antiproliferative activity against human U2OS cells assessed as reduction in cell viability at 10 uM after 5 days by CellTiter 96 non-radioactive cell proliferation assay; assay type: functional, cell-based; details: time 5.0 day
Method in brief: (§1)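 Colorimetric CellTiter 96 AQueous proliferation assay in 96-well format; 2000 cells/well seeded for U2OS, 3000 cells/well for MEFs; grown 5 days with or without 10 μM inhibitor; run in triplicate. Inhibitors dissolved in DMSO, final DMSO in medium ≤1%. MEFs cultured in DMEM/10% FBS, glutamine, non-essential amino acids, sodium pyruvate.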

[2] = target: High affinity nerve growth factor receptor (Homo sapiens) (UniProt P04629); experiment: Inhibition of recombinant human N-terminal His6-tagged TrkA (441 to 760 residues) expressed in baculovirus infected Sf21 cells assessed as remaining activity at 1 uM using Poly(Glu,Tyr) as substrate incubated for 30 mins in presence of [gamma-33P]ATP by filter binding method relative to control
Method in brief: (§2)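 Screened at the International Centre for Protein Kinase Profiling against a 140-kinase panel, with inhibitor at 0.1 or 1 μM; activity expressed as percentage of DMSO control reactions, mean of triplicate reactions.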

[3] = target: T1, NUAK family SNF1-like kinase 1 (Homo sapiens) (UniProt O60285); experiment: Inhibition of NUAK1 in HEK293 cells assessed as reduction in MYPT1 phosphorylation at Ser445 residue at 10 uM incubated for 16 hrs by immunoblot analysis; assay type: cell-based
T1 sequence (whole entry): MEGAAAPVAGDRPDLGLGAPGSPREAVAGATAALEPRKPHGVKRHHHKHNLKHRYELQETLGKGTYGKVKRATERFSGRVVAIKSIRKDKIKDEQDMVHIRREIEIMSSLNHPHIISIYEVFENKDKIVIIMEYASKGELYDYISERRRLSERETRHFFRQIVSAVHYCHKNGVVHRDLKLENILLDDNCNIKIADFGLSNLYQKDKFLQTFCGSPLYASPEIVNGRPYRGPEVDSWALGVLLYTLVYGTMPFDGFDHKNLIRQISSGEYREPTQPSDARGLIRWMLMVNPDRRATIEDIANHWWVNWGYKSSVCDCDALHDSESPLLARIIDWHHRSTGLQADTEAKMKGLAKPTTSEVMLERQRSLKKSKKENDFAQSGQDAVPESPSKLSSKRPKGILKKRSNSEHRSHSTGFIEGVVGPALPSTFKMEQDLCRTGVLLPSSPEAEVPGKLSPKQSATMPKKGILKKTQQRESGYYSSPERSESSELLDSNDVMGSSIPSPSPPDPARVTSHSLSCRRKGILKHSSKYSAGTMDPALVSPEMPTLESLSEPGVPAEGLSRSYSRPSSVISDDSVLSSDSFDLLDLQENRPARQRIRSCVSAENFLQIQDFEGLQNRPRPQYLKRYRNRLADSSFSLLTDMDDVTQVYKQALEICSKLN
Method in brief: (§3)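 HEK-293 cells exposed to inhibitor or DMSO for 16 h; medium replaced by EDTA-PBS dissociation buffer with the same inhibitor concentration to induce detachment (gentle tapping, 70 g, 3 min); cells lysed at once; MYPT1 immunoprecipitated from 0.5 mg lysate, blotted for p-Ser445 and total MYPT1; repeated three times.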

[4] = target: T1, NUAK family SNF1-like kinase 1 (Homo sapiens); experiment: Inhibition of NUAK1 (unknown origin) expressed in HEK293 cells assessed as reduction in MYPT1 phosphorylation at Ser445 residue at 30 uM incubated for 16 hrs by immunoblot analysis; assay type: cell-based
Method in brief: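 HEK-293 Flp/In T-Rex cells stably expressing HA–NUAK1 or HA–NUAK1[A195T] (doxycycline 0.1 μg/ml, 16–24 h to induce) treated with inhibitor 16 h, then detached in EDTA-PBS dissociation buffer containing the same inhibitor concentration, tapped and spun 70 g 3 min; lysed, endogenous MYPT1 immunoprecipitated from 0.5 mg lysate and immunoblotted for p-Ser445 and total MYPT1; three separate experiments.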

[5] = target: T1, NUAK family SNF1-like kinase 1 (Homo sapiens); experiment: Inhibition of NUAK1 in human U2OS cells assessed as reduction in MYPT1 phosphorylation at Ser445 residues at 10 uM after 16 hrs by immunoblot analysis; assay type: cell-based
Method in brief: (§4)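 U2OS cells or NUAK1+/+ MEFs treated with or without 10 μM inhibitor for 16 h, then 20 min in EDTA-PBS dissociation buffer with 10 μM inhibitor or DMSO; detached by tapping and 70 g 3 min spin, lysed immediately and immunoblotted for MYPT1 p-Ser445; three separate experiments.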

[6] = test system: MEF; experiment: Inhibition of NUAK1 in NUAK1+/+ MEF cells assessed as reduction in MYPT1 phosphorylation at Ser445 residues at 10 uM after 16 hrs by immunoblot analysis; assay type: cell-based; details: Mus musculus; method in brief: as §4
[7] = test system: MEF; experiment: Antiproliferative activity against NUAK1+/+ MEF cells assessed as reduction in cell viability at 10 uM after 5 days by CellTiter 96 non-radioactive cell proliferation assay; assay type: functional, cell-based; details: Mus musculus, time 5.0 day; method in brief: as §1
[8] = test system: MEF; experiment: Inhibition of cell migration in NUAK1+/+ MEF cells at 10 uM pre incubated for 1 hr followed by overnight incubation and measured after 15 to 20 hrs by microscopic based wound healing assay; assay type: functional; details: Mus musculus
Method in brief: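 Wound healing: equal MEF numbers loaded into both chambers of inserts with a 500 μm gap, inhibitor (10 μM) added 1 h before; after overnight at 37 °C, 5% CO2 insert removed and gap closure filmed by time-lapse microscopy every 2 min over 15–20 h; triplicate.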

[9] = test system: U2OS; experiment: Inhibition of cell invasion in human U2OS cells at 10 uM incubated for 16 hrs by matrigel based transwell assay; assay type: functional
Method in brief: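 Growth-factor-reduced Matrigel Transwell invasion: U2OS cells serum-deprived 2 h, detached, 2.5×10^5 cells in DMEM/1% BSA added to upper chambers in triplicate, DMEM/10% FBS as chemoattractant below; 16 h at 37 °C, 5% CO2 with or without 10 μM inhibitor in both compartments; cells on lower filter face fixed, stained, imaged ×10 and counted; mean ± S.D.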

[10] = target: Aurora kinase B (Homo sapiens) (UniProt Q96GD4); experiment: Inhibition of recombinant human N-terminal His6-tagged Aurora B (1 to 344 residues) expressed in Escherichia coli at 1 uM using LRRLSLGLRRLSLGLRRLSLGLRRLSLG as substrate incubated for 30 mins in presence of [gamma-33P]ATP by filter binding method; method in brief: as §2
Sequence of Aurora kinase B (Homo sapiens) (Q96GD4 whole entry, the tested form may be a part): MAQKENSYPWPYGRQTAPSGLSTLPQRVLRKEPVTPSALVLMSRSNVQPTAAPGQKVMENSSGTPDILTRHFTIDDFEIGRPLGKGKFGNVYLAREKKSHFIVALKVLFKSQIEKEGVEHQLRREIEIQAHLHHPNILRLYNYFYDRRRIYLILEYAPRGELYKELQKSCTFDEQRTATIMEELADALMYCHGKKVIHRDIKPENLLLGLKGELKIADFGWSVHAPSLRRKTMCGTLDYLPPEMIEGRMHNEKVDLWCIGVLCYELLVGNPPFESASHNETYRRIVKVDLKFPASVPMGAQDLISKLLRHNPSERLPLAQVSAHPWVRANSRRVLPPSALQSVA

[11] = target: Tyrosine-protein kinase ABL1 (Homo sapiens) (UniProt P00519); experiment: Inhibition of recombinant human N-terminal GST-tagged ABL (118 to 535 residues) expressed in Escherichia coli co-expressed with His-tagged YopH at 1 uM using EAIYAAPFAKKK as substrate incubated for 30 mins in presence of [gamma-33P]ATP by filter binding method
Sequence of Tyrosine-protein kinase ABL1 (Homo sapiens) (P00519 whole entry, the tested form may be a part): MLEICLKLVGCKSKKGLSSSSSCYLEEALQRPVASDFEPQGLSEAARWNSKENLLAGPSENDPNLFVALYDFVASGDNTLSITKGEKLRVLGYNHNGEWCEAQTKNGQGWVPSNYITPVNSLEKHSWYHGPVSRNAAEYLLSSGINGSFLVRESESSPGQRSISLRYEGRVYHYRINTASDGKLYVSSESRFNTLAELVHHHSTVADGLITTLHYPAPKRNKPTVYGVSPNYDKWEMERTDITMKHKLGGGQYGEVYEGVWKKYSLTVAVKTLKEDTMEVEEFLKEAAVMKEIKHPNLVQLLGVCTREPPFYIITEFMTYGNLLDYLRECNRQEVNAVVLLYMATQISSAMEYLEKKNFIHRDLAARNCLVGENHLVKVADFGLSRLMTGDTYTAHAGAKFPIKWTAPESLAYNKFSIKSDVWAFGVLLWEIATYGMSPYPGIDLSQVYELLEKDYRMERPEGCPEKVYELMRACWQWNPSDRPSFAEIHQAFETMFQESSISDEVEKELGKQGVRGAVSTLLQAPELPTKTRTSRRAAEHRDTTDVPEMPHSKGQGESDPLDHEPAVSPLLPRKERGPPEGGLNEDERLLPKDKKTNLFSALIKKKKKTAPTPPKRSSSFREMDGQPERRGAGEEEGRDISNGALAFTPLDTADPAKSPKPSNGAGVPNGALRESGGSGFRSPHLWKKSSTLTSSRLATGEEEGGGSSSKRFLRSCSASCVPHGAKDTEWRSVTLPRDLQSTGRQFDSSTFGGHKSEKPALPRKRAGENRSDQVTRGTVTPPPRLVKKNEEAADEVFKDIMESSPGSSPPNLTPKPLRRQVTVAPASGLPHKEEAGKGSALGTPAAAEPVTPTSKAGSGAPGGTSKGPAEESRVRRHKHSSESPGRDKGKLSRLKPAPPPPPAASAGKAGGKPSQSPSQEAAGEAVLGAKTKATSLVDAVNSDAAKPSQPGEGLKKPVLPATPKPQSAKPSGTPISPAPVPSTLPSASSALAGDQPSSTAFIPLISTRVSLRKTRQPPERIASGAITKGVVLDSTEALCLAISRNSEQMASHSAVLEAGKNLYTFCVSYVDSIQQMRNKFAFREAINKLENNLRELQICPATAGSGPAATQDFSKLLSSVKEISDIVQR
Method in brief: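 Run within a 140-kinase specificity panel at the International Centre for Protein Kinase Profiling. Compounds were dissolved in DMSO and tested in vitro at 0.1 or 1 μM. Activity is expressed as percentage of kinase activity in DMSO control reactions, as the mean ± S.D. of triplicate reactions.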

[12] = target: T2, Aurora kinase A (Homo sapiens) (UniProt O14965); experiment: Inhibition of recombinant human N-terminal Hi6-tagged Aurora A (2 to 403 residues) expressed in Escherichia coli 1 uM using LRRLSLGLRRLSLGLRRLSLGLRRLSLG as substrate incubated for 30 mins in presence of [gamma-33P]ATP by filter binding method; method in brief: as §2
T2 sequence (whole entry): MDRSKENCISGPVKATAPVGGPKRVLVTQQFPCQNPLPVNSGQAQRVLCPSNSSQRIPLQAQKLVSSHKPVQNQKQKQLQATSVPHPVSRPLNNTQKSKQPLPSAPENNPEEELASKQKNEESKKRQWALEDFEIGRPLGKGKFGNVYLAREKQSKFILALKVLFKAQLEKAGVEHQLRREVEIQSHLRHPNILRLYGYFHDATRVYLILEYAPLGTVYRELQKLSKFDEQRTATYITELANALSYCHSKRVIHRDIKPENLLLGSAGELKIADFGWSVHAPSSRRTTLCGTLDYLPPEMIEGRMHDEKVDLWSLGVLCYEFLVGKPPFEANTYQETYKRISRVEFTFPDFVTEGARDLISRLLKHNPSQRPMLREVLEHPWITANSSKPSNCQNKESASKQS

[13] = target: NUAK family SNF1-like kinase 2 (Homo sapiens) (UniProt Q9H093); experiment: Inhibition of GST-tagged NUAK2 (unknown origin) expressed in HEK293 cells using ALNRTSSDSALHRRR as substrate incubated for 30 mins in presence of [gamma-32P]-ATP by Cerenkov counting method; assay type: cell-based
Sequence of NUAK family SNF1-like kinase 2 (Homo sapiens) (Q9H093 whole entry): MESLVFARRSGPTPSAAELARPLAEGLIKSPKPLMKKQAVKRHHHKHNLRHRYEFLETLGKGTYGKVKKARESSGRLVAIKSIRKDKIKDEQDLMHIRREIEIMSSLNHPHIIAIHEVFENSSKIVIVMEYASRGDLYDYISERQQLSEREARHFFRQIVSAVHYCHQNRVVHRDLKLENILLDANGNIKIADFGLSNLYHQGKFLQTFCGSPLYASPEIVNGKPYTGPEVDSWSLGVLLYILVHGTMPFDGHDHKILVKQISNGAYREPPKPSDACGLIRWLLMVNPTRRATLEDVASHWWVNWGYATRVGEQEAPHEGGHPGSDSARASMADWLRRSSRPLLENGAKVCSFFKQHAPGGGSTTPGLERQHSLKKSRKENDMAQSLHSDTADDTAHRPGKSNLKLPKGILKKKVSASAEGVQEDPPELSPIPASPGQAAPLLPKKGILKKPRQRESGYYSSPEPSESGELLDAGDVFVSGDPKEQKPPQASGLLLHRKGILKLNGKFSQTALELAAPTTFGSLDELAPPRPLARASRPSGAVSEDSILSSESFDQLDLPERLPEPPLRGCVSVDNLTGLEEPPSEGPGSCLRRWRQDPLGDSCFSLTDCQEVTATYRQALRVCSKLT
Method in brief: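 GST–NUAK2 purified on glutathione–Sepharose from HEK-293 cells 36–48 h after transient transfection; 100 ng enzyme in 50 mM Tris/HCl pH 7.5, 0.1 mM EGTA, 10 mM magnesium acetate, 200 μM Sakamototide, 0.1 mM [γ-32P]ATP, inhibitor in DMSO; 30 min at 30 °C, stopped with 25 mM EDTA, spotted on P81, Cerenkov counted; triplicate; IC50 by non-linear regression versus DMSO control.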

[14] = target: T1, NUAK family SNF1-like kinase 1 (Homo sapiens); experiment: Inhibition of NUAK1 in HEK293 cells assessed as reduction in MYPT1 phosphorylation at Ser445 residue at 0.1 to 10 uM incubated for 16 hrs by immunoblot analysis; assay type: cell-based; details: dose 0.1-10 µM; method in brief: as §3
[15] = target: Tyrosine-protein kinase JAK2 (Homo sapiens) (UniProt O60674); experiment: Inhibition of JAK2 (unknown origin) activity at 1 uM relative to control; method in brief: as §2
Sequence of Tyrosine-protein kinase JAK2 (Homo sapiens) (O60674 whole entry, the tested form may be a part): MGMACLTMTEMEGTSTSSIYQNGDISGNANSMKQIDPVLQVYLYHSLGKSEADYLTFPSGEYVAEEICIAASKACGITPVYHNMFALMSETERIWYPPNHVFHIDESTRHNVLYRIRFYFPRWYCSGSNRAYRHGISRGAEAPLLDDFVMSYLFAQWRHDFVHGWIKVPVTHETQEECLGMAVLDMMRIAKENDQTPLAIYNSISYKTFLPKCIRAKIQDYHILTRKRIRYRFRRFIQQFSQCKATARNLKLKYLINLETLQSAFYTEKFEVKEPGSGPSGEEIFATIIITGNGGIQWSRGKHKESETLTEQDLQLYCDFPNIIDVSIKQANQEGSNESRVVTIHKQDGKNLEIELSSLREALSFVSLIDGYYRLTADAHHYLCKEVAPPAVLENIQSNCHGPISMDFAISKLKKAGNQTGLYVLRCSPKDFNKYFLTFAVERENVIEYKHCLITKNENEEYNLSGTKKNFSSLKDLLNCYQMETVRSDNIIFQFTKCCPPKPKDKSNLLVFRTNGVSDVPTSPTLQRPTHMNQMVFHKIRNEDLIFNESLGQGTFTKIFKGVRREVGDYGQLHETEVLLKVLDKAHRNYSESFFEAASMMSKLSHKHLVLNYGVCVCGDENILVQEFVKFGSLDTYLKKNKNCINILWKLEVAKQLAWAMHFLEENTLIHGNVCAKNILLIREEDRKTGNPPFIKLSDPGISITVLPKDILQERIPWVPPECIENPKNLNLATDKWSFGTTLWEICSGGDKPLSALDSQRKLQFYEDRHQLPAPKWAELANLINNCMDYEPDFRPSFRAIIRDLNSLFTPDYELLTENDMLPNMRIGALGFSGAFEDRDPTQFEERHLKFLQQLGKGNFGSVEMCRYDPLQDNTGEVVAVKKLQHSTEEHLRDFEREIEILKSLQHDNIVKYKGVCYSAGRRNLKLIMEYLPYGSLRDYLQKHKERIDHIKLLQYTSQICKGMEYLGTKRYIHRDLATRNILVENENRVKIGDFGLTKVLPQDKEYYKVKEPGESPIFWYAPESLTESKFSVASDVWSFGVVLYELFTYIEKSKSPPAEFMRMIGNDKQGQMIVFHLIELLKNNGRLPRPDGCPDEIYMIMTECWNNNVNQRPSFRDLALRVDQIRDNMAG

[16] = target: Serine/threonine-protein kinase MARK1 (Homo sapiens) (UniProt Q9P0L2); experiment: Inhibition of recombinant human N-terminal His6-tagged MARK1 (2 to 795 residues) expressed in baculovirus infected Sf21 cells at 1 uM using KKKVSRSGLYRSPSMPENLNRPR as substrate incubated for 30 mins in presence of [gamma-33P]ATP by filter binding method; method in brief: as §2
[17] = target: Serine/threonine-protein kinase BRSK1 (Homo sapiens) (UniProt Q8TDC3); experiment: Inhibition of recombinant human N-terminal His6-tagged BRSK1 (2 to 778 residues) expressed in baculovirus infected Sf21 cells at 1 uM using KKLNRTLSFAEPG as substrate incubated for 30 mins in presence of [gamma-33P]ATP by filter binding method; method in brief: as §2
[18] = target: MAP/microtubule affinity-regulating kinase 3 (Homo sapiens) (UniProt P27448); experiment: Inhibition of recombinant human N-terminal His6-tagged MARK3 (2 to 729 residues) expressed in baculovirus infected Sf21 cells at 1 uM using CHKtide as substrate incubated for 30 mins in presence of [gamma-33P]ATP by filter binding method; method in brief: as §2
[19] = target: AMPK alpha1/beta2/gamma1 (Homo sapiens) (UniProt O43741+P54619+Q13131); experiment: Inhibition of recombinant N-terminal His6-tagged human AMPKalpha1 (11 to 559 residues)/AMPKbeta2 (1 to 272 residues)/AMPKgamma1 (1 to 331 residues) expressed in baculovirus infected Sf21 cells at 1 uM using SAMS as substrate incubated for 30 mins in presence of [gamma-33P]ATP by filter binding method; method in brief: as §2
Sequence of AMPK alpha1/beta2/gamma1 (Homo sapiens) (O43741 whole entry, looked up, the tested form may be a part): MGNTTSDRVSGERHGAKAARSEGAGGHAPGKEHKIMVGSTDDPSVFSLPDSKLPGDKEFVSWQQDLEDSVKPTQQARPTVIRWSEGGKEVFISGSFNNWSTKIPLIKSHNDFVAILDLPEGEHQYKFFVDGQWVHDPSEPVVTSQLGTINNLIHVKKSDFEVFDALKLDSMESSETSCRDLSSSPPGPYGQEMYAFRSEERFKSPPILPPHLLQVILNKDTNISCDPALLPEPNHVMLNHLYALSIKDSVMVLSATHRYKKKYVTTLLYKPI
Sequence of AMPK alpha1/beta2/gamma1 (Homo sapiens) (P54619 whole entry, looked up, the tested form may be a part): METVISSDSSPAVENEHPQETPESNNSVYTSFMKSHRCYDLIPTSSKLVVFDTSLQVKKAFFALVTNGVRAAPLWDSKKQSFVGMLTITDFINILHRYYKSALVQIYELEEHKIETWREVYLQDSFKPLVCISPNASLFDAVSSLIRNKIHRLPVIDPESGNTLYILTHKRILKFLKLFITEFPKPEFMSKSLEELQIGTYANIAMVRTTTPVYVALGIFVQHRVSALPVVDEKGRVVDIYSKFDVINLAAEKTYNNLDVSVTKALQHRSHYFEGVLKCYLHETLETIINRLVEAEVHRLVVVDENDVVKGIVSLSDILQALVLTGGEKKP
Sequence of AMPK alpha1/beta2/gamma1 (Homo sapiens) (Q13131 whole entry, looked up, the tested form may be a part): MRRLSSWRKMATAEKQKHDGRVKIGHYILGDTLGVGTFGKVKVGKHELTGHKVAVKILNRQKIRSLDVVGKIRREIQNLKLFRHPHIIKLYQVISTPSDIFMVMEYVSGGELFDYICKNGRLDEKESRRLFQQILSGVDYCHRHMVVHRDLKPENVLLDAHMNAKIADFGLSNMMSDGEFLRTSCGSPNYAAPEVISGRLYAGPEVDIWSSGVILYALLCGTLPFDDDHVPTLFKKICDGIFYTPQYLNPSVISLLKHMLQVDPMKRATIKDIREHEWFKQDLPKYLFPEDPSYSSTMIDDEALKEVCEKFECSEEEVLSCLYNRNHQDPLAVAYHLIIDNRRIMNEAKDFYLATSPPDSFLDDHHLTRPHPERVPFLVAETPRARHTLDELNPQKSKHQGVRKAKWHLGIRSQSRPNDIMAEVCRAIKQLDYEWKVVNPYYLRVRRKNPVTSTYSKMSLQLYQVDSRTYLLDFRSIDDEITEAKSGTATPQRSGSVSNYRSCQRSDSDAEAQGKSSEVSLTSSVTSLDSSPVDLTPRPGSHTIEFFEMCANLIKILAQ

Row | Compound | inhibition [1] | Activity [2] [%] | inhibition [3] | inhibition [4] | inhibition [5] | inhibition [6] | inhibition [7] | inhibition [8] | inhibition [9] | inhibition [10] | inhibition [11] | inhibition [12] | inhibition [13] | inhibition [14] | inhibition [15] | inhibition [16] | inhibition [17] | inhibition [18] | inhibition [19]
1 | Cc1nc(Nc2cnn(C3CCNCC3)c2)nc2c1N(C)C(=O)c1cc3ccccc3cc1N2C | Active | 82 | Active | Active | Active | Active | Active | Active | Active | – | – | – | – | – | – | – | – | – | –
2 | CN1C(=O)c2cc3ccccc3cc2N(C)c2nc(Nc3cnn(C4CCNCC4)c3)ncc21 | – | – | – | – | – | – | – | – | – | Active | Active | Active | inactive | Active | Active | – | – | – | –
3 | CN1C(=O)c2ccccc2N(C)c2nc(Nc3cnn(C4CCNCC4)c3)ncc21 | – | – | – | – | – | – | – | – | – | Active | Active | Active | inactive | Active | Active | Active | Active | Active | Active
